Activity calls are given as the source filed them.
Tests used:
[1] = biological target: T1, Kappa-type opioid receptor (Homo sapiens, UniProt P41145); experiment: Agonist activity at human kappa-type opioid receptor expressed in CHO-K1 cells assessed as forskolin-induced cAMP accumulation after 30 mins in presence of forskolin by luminescence-based HitHunter cAMP assay; assay type: functional, cell-based
In short: (§1)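 CHO-K1 cells expressing the receptor were kept at 37 °C in 5% CO2. cAMP data were normalized to vehicle and forskolin-only controls. Each compound was run in triplicate in parallel assays in ≥2 independent experiments. EC50 and Emax came from sigmoidal nonlinear regression and were averaged across experiments as mean ± SEM.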

[2] = biological target: T1, Kappa-type opioid receptor; experiment: Agonist activity at human kappa-type opioid receptor expressed in CHO-K1 cells assessed as forskolin-induced cAMP accumulation up to 10 uM after 30 mins in presence of forskolin by luminescence-based HitHunter cAMP assay; assay type: functional, cell-based; in short: as §1
[3] = biological target: Delta-type opioid receptor (Homo sapiens) (UniProt P41143); experiment: Agonist activity at human delta-type opioid receptor expressed in CHO-K1 cells assessed as forskolin-induced cAMP accumulation up to 10 uM after 30 mins in presence of forskolin by luminescence-based HitHunter cAMP assay; assay type: functional, cell-based; in short: as §1
Sequence of Delta-type opioid receptor (Homo sapiens) (P41143 whole entry): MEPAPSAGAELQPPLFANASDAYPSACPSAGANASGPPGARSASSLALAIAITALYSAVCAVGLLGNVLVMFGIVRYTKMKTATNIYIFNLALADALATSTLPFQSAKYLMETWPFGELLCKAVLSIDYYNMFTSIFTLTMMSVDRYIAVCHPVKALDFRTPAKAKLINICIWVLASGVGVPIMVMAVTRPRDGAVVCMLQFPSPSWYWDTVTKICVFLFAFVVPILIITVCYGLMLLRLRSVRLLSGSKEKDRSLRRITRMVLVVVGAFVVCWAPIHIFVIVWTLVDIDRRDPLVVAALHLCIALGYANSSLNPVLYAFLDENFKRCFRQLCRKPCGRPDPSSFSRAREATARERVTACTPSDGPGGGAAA

[4] = biological target: Mu-type opioid receptor (Homo sapiens) (UniProt P35372); experiment: Agonist activity at human mu-type opioid receptor expressed in CHO-K1 cells assessed as forskolin-induced cAMP accumulation up to 10 uM after 30 mins in presence of forskolin by luminescence-based HitHunter cAMP assay; assay type: functional, cell-based; in short: as §1
Sequence of Mu-type opioid receptor (Homo sapiens) (P35372 whole entry): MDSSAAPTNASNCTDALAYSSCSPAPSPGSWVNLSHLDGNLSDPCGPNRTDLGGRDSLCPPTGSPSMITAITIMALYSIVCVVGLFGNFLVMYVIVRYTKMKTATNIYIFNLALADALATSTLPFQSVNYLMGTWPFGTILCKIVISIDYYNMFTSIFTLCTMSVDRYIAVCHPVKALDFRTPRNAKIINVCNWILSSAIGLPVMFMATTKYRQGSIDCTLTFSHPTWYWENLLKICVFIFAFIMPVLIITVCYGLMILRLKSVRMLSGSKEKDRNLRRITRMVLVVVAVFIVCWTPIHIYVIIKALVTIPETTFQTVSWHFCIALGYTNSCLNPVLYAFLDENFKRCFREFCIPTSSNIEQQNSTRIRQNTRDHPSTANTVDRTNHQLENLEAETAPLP

[5] = Metabolic stability in IGS Sprague-Dawley rat liver microsomes assessed as CYP450-mediated oxidative metabolism at 10 uM measured at 2.5 hrs in presence of NADPH by LC-MS analysis; assay type: ADME
In short: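 Rat liver microsomes (0.25 mg/mL) in 50 mM potassium phosphate with 2 mM MgCl2, pH 7.4, were prewarmed to 37 °C. Compound (10 μM final) and NADPH (1 mM final) were added. Samples were quenched in MeCN with 1% formic acid containing tolbutamide, centrifuged and analysed by LCMS.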

Liver = experiment: Metabolic stability in IGS Sprague-Dawley rat liver microsomes at 10 uM measured at 2.5 hrs in absence of NADPH by LC-MS analysis; assay type: ADME, microsome
In short: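 Incubation used rat liver microsomes (0.25 mg/mL) in 50 mM potassium phosphate, 2 mM MgCl2, pH 7.4, at 37 °C, with 10 μM compound final and buffer in place of NADPH. Samples were quenched in MeCN/1% formic acid with tolbutamide, then quantified by LCMS.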

Mus musculus [6] = experiment: Analgesic activity in B6-SJL mouse assessed as increase in tail withdrawal latency at 2 mg/kg, ip measured up to 10 to 30 mins by warm water tail withdrawal assay; assay type: functional, organism-based
In short: (§2)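 Adult male mice (25−35 g) were habituated to restrainers over four days. Drug or vehicle (DMSO:Tween-80:saline 2:1:7) was given ip. One-third of the tail was immersed in 50 °C water, with a 10 s cutoff. Baseline was the mean of three latencies. Readings were taken at 5–120 min. %MPE was calculated against pretreatment latency; n = 8−9 per group.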

Mus musculus [7] = experiment: Analgesic activity in sc dosed B6-SJL mouse assessed as increase in tail withdrawal latency measured 30 mins post each dose by warm water tail withdrawal assay; assay type: functional; settings: 0.5 h
In short: (§3)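 Vehicle was DMSO:Tween-80:saline 2:1:7. Tail-withdrawal latency in 50 °C water (10 s cutoff) was recorded 30 min after each dose.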

Mus musculus [8] = experiment: Analgesic activity in B6-SJL mouse assessed as increase in tail withdrawal latency at 0.3 to 10 mg/kg, sc measured 30 mins post each dose by warm water tail withdrawal assay; assay type: functional; settings: 0.5 h; in short: as §3
Mus musculus [9] = experiment: Analgesic activity in formalin-induced B6-SJL mouse pain model assessed as inhibition of nociceptive response at 2 mg/kg, ip preincubated for 10 mins followed by formalin injection measured at 10 mins; assay type: functional, organism-based
In short: (§4)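 Mice habituated to the test box received agonist ip in DMSO:Tween-80:saline (2:1:7). Ten min later, 20 μL of 2% formalin was injected intradermally into the right hind footpad. Video ran for 60 min, scored every 5 s (weight-bearing scale 0–3) by a blinded analyst and averaged per 5 min.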

Mus musculus [10] = experiment: Analgesic activity in formalin-induced B6-SJL mouse pain model assessed as inhibition of nociceptive response at 2 mg/kg, ip preincubated for 10 mins followed by formalin injection measured at 10 mins in presence of kappa-type opioid receptor antagonist nor-BNI; assay type: functional, organism-based
In short: (§5)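 nor-BNI (10 mg/kg, sc) was given 24 h before ip agonist (DMSO:Tween-80:saline 2:1:7). After 10 min, 20 μL of 2% formalin was injected intradermally into the right hind paw.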

Mus musculus [11] = experiment: Analgesic activity in formalin-induced B6-SJL mouse pain model assessed as inhibition of nociceptive response AUC at 2 mg/kg, ip preincubated for 10 mins followed by formalin injection measured up to 15 mins; assay type: functional, organism-based; in short: as §4
Mus musculus [12] = experiment: Analgesic activity in formalin-induced B6-SJL mouse pain model assessed as inhibition of inflammatory response AUC at 2 mg/kg, ip preincubated for 10 mins followed by formalin injection measured at 15 to 60 mins; assay type: functional, organism-based; in short: as §4
Mus musculus [13] = experiment: Antiinflammatory activity in B6-SJL mouse assessed as reduction in formalin-induced paw edema at 2 mg/kg, ip preincubated for 10 mins followed by formalin injection measured at 60 mins; assay type: functional, organism-based
In short: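 Right hind paw height, width and depth were measured by calipers before ip drug or vehicle (DMSO:Tween-80:saline 2:1:7). Intradermal 2% formalin (20 μL) followed 10 min later, and measurements were repeated at 60 min. One-way ANOVA with Bonferroni tests; n = 7 per group.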

Mus musculus [14] = experiment: Analgesic activity in formalin-induced B6-SJL mouse pain model assessed as inhibition of inflammatory response at 2 mg/kg, ip preincubated for 10 mins followed by formalin injection measured at 20 to 45 mins; assay type: functional, organism-based; in short: as §4
Mus musculus [15] = experiment: Analgesic activity in formalin-induced B6-SJL mouse pain model assessed as inhibition of inflammatory response at 2 mg/kg, ip preincubated for 10 mins followed by formalin injection measured at 20 to 45 mins in presence of kappa-type opioid receptor antagonist nor-BNI; assay type: functional, organism-based; in short: as §5
Mus musculus [16] = experiment: Analgesic activity in formalin-induced B6-SJL mouse pain model assessed as inhibition of nociceptive response AUC at 2 mg/kg, ip preincubated for 10 mins followed by formalin injection measured up to 15 mins in presence of kappa-type opioid receptor antagonist nor-BNI; assay type: functional, organism-based; in short: as §5
Mus musculus [17] = experiment: Analgesic activity in formalin-induced B6-SJL mouse pain model assessed as inhibition of inflammatory response AUC at 2 mg/kg, ip preincubated for 10 mins followed by formalin injection measured at 15 to 60 mins in presence of kappa-type opioid receptor antagonist nor-BNI; assay type: functional, organism-based; in short: as §5
Mus musculus [18] = experiment: Analgesic activity in B6-SJL mouse assessed as increase in tail withdrawal latency at 2 mg/kg, ip measured up to 5 to 30 mins by warm water tail withdrawal assay; assay type: functional, organism-based; in short: as §2
Mus musculus [19] = experiment: Analgesic activity in formalin-induced B6-SJL mouse pain model assessed as inhibition of nociceptive response at 2 mg/kg, ip preincubated for 10 mins followed by formalin injection measured at 5 to 10 mins; assay type: functional, organism-based; in short: as §4
Mus musculus [20] = experiment: Analgesic activity in formalin-induced B6-SJL mouse pain model assessed as inhibition of inflammatory response at 2 mg/kg, ip preincubated for 10 mins followed by formalin injection measured at 20 to 50 mins; assay type: functional, organism-based; in short: as §4

T1 sequence (P41145 whole entry): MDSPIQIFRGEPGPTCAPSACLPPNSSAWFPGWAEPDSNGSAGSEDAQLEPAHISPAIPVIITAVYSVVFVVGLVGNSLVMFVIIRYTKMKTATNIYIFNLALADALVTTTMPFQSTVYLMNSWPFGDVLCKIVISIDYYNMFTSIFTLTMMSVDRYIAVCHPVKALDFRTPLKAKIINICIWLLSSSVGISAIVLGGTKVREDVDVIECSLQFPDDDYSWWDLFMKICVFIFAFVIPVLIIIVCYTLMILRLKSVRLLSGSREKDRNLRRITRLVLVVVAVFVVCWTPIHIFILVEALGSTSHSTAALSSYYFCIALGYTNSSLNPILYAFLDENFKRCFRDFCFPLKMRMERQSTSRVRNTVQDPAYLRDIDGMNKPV

Row | Compound | EC50 [1] [nM] | Emax [2] [%] | Emax [3] [%] | Emax [4] [%] | other results
1 | COC(=O)[C@@H]1CC(=O)C(O)=C2[C@@]1(C)CC[C@H]1C(=O)O[C@H](c3ccoc3)C[C@]21C | > 10000 | 0 |  |  | 
2 | COC(=O)[C@H]1[C@](C)([C@@H](CC(=O)O)C(=O)OC)CC[C@H]2C(=O)O[C@H](c3ccoc3)C[C@]12C | > 10000 | 0 |  |  | 
3 | COC(=O)[C@@H]1CCC(=O)[C@H]2[C@@]1(C)CC[C@H]1C(=O)O[C@H](c3ccoc3)C[C@]21C | > 10000 | 0 |  |  | 
4 | COC(=O)[C@H]1[C@](C)([C@@H](CC=O)C(=O)OC)CC[C@H]2C(=O)O[C@H](c3ccoc3)C[C@]12C | 30 | 100 | 0 | 0 | 
5 | COC(=O)[C@@H]1C[C@]2(CCC(=O)O2)C(=O)[C@H]2[C@@]1(C)CC[C@H]1C(=O)O[C@H](c3ccoc3)C[C@]21C | 0.6 | 100 | 0 | 0 | Stability [5]: Stable; Stability (Liver): Stable; Activity (Mus musculus [6]): Active; ED50 (Mus musculus [7]): 0.759 mg/kg; Emax (Mus musculus [8]): 62.4%; inhibition (Mus musculus [9]): Active; inhibition (Mus musculus [10]): inactive; inhibition (Mus musculus [11]): Active; inhibition (Mus musculus [12]): Active; inhibition (Mus musculus [13]): Active; inhibition (Mus musculus [14]): Active; inhibition (Mus musculus [15]): inactive; inhibition (Mus musculus [16]): inactive; inhibition (Mus musculus [17]): inactive
6 | COC(=O)[C@H]1[C@](C)([C@@H](CCOC(C)=O)C(=O)OC)CC[C@H]2C(=O)O[C@H](c3ccoc3)C[C@]12C | 13 | 100 | 0 | 0 | 
7 | COC(=O)[C@H]1[C@](C)([C@@H](CC(OC)OC)C(=O)OC)CC[C@H]2C(=O)O[C@H](c3ccoc3)C[C@]12C | 11.7 | 100 | 0 | 0 | 
8 | COC(=O)[C@H]1[C@](C)([C@@H](CCO)C(=O)OC)CC[C@H]2C(=O)O[C@H](c3ccoc3)C[C@]12C | > 10000 | 0 |  |  | 
9 | COC(=O)[C@@H]1C[C@H](O)C(=O)[C@H]2[C@@]1(C)CC[C@H]1C(=O)O[C@H](c3ccoc3)C[C@]21C |  | 100 | 0 | 0 | 
10 | COC(=O)[C@@H]1C[C@H](OC(C)=O)C(=O)[C@H]2[C@@]1(C)CC[C@H]1C(=O)O[C@H](c3ccoc3)C[C@]21C [SALVINORIN A] |  |  | 0 | 0 | Stability [5]: Stable; Stability (Liver): Stable; Activity (Mus musculus [18]): Active; ED50 (Mus musculus [7]): 1.28 mg/kg; Emax (Mus musculus [8]): 100%; inhibition (Mus musculus [19]): Active; inhibition (Mus musculus [11]): Active; inhibition (Mus musculus [12]): Active; inhibition (Mus musculus [13]): Active; inhibition (Mus musculus [20]): Active

— ChEMBL document CHEMBL4049431 (J Med Chem, 2017)
